The target in assay [1] is T1, Androgen receptor (Homo sapiens) (UniProt P10275).
T1 sequence (whole entry): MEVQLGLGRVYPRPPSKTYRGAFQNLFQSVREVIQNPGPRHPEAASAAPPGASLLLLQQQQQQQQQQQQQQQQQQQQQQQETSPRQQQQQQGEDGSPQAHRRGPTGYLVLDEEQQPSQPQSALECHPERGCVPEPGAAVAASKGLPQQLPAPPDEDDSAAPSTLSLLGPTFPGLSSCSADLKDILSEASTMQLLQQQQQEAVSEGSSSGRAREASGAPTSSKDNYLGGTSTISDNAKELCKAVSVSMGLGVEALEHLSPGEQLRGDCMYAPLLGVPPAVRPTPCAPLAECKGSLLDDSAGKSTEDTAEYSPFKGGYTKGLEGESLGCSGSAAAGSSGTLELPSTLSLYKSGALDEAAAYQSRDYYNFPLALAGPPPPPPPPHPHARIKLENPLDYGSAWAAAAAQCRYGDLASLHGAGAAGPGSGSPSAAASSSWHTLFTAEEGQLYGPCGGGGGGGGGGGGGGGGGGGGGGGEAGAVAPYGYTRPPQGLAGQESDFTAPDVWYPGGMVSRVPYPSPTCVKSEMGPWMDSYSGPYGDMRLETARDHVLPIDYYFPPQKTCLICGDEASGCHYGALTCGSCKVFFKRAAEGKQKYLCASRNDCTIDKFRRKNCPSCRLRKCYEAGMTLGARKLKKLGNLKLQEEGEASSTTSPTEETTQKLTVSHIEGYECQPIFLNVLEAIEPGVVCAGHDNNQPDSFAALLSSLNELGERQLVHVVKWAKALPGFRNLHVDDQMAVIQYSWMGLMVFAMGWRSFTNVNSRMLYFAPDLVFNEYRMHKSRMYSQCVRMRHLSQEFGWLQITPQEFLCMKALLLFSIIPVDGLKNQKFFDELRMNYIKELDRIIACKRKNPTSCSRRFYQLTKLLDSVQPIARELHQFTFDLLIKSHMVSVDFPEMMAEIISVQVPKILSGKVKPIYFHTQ
The settings on record: LNCaP, at 10 µM.

The subject of assay [2] is MDA-MB-468. Briefly: Reduction in Mnk1 protein expression in human MDA-MB-468 cells at 0.63 uM to 20 uM after 24 hrs by SDS-PAGE and Western blotting method. The class given is functional, cell-based. An outline of the steps:
(§1)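 Breast cancer cells in RPMI 1640 with 10% FBS treated 24 h at indicated concentrations, DMSO vehicle control; equal protein loaded on SDS–PAGE and immunoblotted for Mnk1, Mnk2, peIF4E, eIF4E and cleaved PARP; blots reprobed for GAPDH as loading control.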

For assay [3], the system named is MDA-MB-231. Briefly: Antitumor activity against human MDA-MB-231 cells xenografted in nude mouse assessed as reduction in cyclin D1 protein expression at 20 mg/kg, ip dosed once daily for 5 days per week for 28 days by SDS-PAGE and Western blotting method.
The test system of assay [4] is MDA-MB-231. Briefly: Antitumor activity against human MDA-MB-231 cells xenografted in nude mouse assessed as increase in Bax protein expression at 20 mg/kg, ip dosed once daily for 5 days per week for 28 days by SDS-PAGE and Western blotting method.
In assay [5] the test system is MDA-MB-468. Briefly: Reduction in Mnk2 protein expression in human MDA-MB-468 cells at 0.63 uM to 20 uM after 24 hrs by SDS-PAGE and Western blotting method. The class given is functional, cell-based. An outline of the steps:
as §1

The subject of assay [6] is LNCaP. Briefly: Induction of apoptosis in human LNCAP cells assessed as increase in c-PARP formation at 0.6 uM to 20 uM after 24 hrs by SDS-PAGE and Western blotting method. The class given is functional, cell-based. The procedure, abridged: (§2)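 LNCaP cells (RPMI 1640, 10% FBS) exposed 24 h to 0.6–20 μM, DMSO vehicle control; equal protein on SDS–PAGE, immunoblotted for fAR, Mnk1/2, peIF4E, cyclin D1 and cleaved PARP; β-actin reprobe for loading.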

Assay [7] deals with LNCaP. Briefly: Growth inhibition of human LNCAP cells by MTT assay. The class given is functional. An outline of the steps:
(§3)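 Cells grown in RPMI 1640 with 10% FBS, plated at 2500 cells/well, treated across a dose range; growth read by MTT. GI50 taken from dose–response curves by nonlinear regression, at least three independent experiments.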

Assay [8] relates to LNCaP. Briefly: Effect on total eIF4E protein expression in human LNCAP cells at 0.6 uM to 20 uM after 24 hrs by SDS-PAGE and Western blotting method. The class given is functional, cell-based.
The subject of assay [9] is MDA-MB-231. Briefly: Induction of apoptosis in human MDA-MB-231 cells assessed as increase in c-PARP formation at 0.63 uM to 20 uM after 24 hrs by SDS-PAGE and Western blotting method. The class given is functional, cell-based. An outline of the steps: as §1
Assay [10] deals with MCF7. Briefly: Growth inhibition of human MCF7 cells by MTT assay. Format: functional. The procedure, abridged: as §3
The subject of assay [11] is MDA-MB-231. Briefly: Antitumor activity against human MDA-MB-231 cells xenografted in nude mouse assessed as reduction in Mnk1/2 protein expression at 20 mg/kg, ip dosed once daily for 5 days per week for 28 days by SDS-PAGE and Western blotting method.
Assay [12] relates to MDA-MB-468. Briefly: Effect on total eIF4E protein expression in human MDA-MB-468 cells at 0.63 uM to 20 uM after 24 hrs by SDS-PAGE and Western blotting method. The class given is functional, cell-based. The procedure, abridged:
as §1

Assay [13] deals with MDA-MB-231. Briefly: Antitumor activity against human MDA-MB-231 cells xenografted in SCID mouse assessed as inhibition of tumor growth at 20 mg/kg, ip dosed once daily for 5 days per week for 28 days. The class given is functional. As to conditions: MDA-MB-231, ip, in the assay text read “athymic nude mouse” for “SCID mouse”, route intraperitoneal, read-out: TGI. The procedure, abridged: (§4)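 Athymic nude female mice with subcutaneous MDA-MB-231 tumors (10 × 10⁶ cells; ~100 mm³ at randomization, n = 6/group) dosed ip once daily, 5 days/week for 28 days, in 40% β-cyclodextrin/ddH₂O; vehicle controls. %T/C computed as median tumor volume treated vs control at day 28 × 100. Body weight monitored.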

The subject of assay [14] is MDA-MB-231. Briefly: Antitumor activity against human MDA-MB-231 cells xenografted in SCID mouse assessed as tumor growth at 20 mg/kg, ip dosed once daily for 5 days per week for 28 days. Format: functional. The settings on record: route intraperitoneal, in the assay text read “athymic nude mouse” for “SCID mouse”. The procedure, abridged:
as §4

In assay [15] the test system is MCF7. Briefly: Reduction in Mnk1 protein expression in human MCF7 cells at 0.63 uM to 20 uM after 24 hrs by SDS-PAGE and Western blotting method. The class given is functional, cell-based. An outline of the steps:
as §1

In assay [16] the test system is MDA-MB-231. Briefly: Effect on total eIF4E protein expression in human MDA-MB-231 cells at 0.63 uM to 20 uM after 24 hrs by SDS-PAGE and Western blotting method. The class given is functional, cell-based. An outline of the steps:
as §1

The subject of assay [17] is MDA-MB-231. Briefly: Antitumor activity against human MDA-MB-231 cells xenografted in nude mouse assessed as reduction in peIF4E protein expression at 20 mg/kg, ip dosed once daily for 5 days per week for 28 days by SDS-PAGE and Western blotting method.
The test system of assay [18] is LNCaP. Briefly: Reduction in Mnk2 protein expression in human LNCAP cells at 0.6 uM to 20 uM after 24 hrs by SDS-PAGE and Western blotting method. Format: functional, cell-based. An outline of the steps: as §2

Calls of active or inactive are those of the source. The calls are words filed in the database; no cut-off is given here.

This note sets out measurements from ChEMBL document CHEMBL3414559, “Novel C-4 heteroaryl 13-cis-retinamide Mnk/AR degrading agents inhibit cell proliferation and migration and induce apoptosis in human breast and prostate cancer cells and suppress growth of MDA-MB-231 human breast and CWR22Rv1 human prostate tumor xenografts in mice” (J Med Chem, 2015).

Take `CC1=C(/C=C/C(C)=C/C=C/C(C)=C\C(=O)NCc2ccc(O)cc2)C(C)(C)CCC1n1ccnc1` (stereo unspecified): in assay [1], the inhibition entry is “Active”. For the same molecule, the inhibition entry with MDA-MB-468 [2], with MDA-MB-468 [5], in the assay on MCF7 [15] and with LNCaP [18] was “Dose-dependent effect” throughout. For the same molecule, the outcome in the assay with MDA-MB-231 [3], with MDA-MB-231 [4], in the assay with LNCaP [6], with MDA-MB-231 [11] and with MDA-MB-231 [17] was Active. In addition, the GI50 with LNCaP [7] was determined as 1.69 µM; in the assay with MCF7 [10], 0.16 µM. For the same molecule, the outcome in the assay with LNCaP [8], in the assay with MDA-MB-468 [12] and with MDA-MB-231 [16] was inactive. Further, the Activity result in the assay on MDA-MB-231 [9] was “Dose-dependent effect”. Further, the inhibition in vivo at 20 mg/kg in the assay with MDA-MB-231 [13] was 85.4%. The T/C in the assay with MDA-MB-231 [14] came to 14.6%.

Consider `CC1=C(/C=C/C(C)=C/C=C/C(C)=C\C(=O)Nc2cccc(F)c2)C(C)(C)CCC1n1ccnc1` (stereo unspecified), for which, in [1], the inhibition result was “Active”. The inhibition entry with MDA-MB-468 [2], in the assay on MDA-MB-468 [5], with MCF7 [15] and in the assay with LNCaP [18] was “Dose-dependent effect” in each case. Further, the outcome in the assay with MDA-MB-231 [3], in the assay with MDA-MB-231 [4], in the assay with LNCaP [6], in the assay on MDA-MB-231 [11] and in the assay on MDA-MB-231 [17] was Active. The GI50 in the assay on LNCaP [7] stood at 2.69 µM; with MCF7 [10] it was 5.49 µM. Also, the result in the assay with LNCaP [8], with MDA-MB-468 [12] and with MDA-MB-231 [16] was inactive. In addition, the Activity result in the assay on MDA-MB-231 [9] is “Dose-dependent effect”. Besides, the inhibition in vivo at 20 mg/kg in the assay on MDA-MB-231 [13] came out at 85.4%. Moreover, the T/C in the assay on MDA-MB-231 [14] turned out to be 14.6%.
